Experiments:
HDAC6 = target: T1, HDAC6 (Homo sapiens, UniProt Q9UBN7); test: Enzymatic HDAC fluorogenic assay, HDAC6; format: biochemical
T1 sequence (Q9UBN7 1-1215): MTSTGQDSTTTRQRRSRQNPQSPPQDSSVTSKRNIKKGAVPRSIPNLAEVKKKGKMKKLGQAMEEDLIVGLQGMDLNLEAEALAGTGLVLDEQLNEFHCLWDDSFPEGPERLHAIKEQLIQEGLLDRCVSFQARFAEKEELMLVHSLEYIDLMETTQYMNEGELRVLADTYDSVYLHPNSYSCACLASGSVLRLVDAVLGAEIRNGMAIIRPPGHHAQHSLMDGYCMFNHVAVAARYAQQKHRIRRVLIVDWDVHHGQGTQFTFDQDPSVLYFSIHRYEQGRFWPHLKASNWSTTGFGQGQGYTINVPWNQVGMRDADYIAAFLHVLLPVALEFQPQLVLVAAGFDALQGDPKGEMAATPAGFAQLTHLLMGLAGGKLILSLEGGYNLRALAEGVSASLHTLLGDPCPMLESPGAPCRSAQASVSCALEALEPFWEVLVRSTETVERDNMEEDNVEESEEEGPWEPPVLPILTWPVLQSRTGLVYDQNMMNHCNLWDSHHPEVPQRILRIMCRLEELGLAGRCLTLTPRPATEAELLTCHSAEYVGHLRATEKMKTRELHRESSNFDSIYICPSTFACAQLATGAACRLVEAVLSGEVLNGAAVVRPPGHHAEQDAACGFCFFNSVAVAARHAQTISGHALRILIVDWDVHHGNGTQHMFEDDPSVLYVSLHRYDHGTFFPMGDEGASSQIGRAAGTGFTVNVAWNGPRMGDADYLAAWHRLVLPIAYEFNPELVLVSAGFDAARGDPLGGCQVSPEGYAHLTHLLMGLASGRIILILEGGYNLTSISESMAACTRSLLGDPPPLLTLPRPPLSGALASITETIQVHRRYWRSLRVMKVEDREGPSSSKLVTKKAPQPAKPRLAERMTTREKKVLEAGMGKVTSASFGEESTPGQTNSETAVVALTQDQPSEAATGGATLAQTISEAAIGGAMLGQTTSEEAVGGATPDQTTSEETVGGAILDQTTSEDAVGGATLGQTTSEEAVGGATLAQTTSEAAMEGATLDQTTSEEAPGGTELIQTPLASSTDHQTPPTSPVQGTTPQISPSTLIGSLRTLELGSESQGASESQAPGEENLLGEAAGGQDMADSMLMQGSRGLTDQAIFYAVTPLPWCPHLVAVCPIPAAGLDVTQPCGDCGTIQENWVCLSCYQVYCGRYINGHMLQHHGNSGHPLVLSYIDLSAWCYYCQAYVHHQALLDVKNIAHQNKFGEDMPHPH

HDAC2 = HDAC2 (Homo sapiens, UniProt Q92769); test: Enzymatic HDAC fluorogenic assay, HDAC2; format: biochemical
HDAC2, sequence (Q92769 whole entry): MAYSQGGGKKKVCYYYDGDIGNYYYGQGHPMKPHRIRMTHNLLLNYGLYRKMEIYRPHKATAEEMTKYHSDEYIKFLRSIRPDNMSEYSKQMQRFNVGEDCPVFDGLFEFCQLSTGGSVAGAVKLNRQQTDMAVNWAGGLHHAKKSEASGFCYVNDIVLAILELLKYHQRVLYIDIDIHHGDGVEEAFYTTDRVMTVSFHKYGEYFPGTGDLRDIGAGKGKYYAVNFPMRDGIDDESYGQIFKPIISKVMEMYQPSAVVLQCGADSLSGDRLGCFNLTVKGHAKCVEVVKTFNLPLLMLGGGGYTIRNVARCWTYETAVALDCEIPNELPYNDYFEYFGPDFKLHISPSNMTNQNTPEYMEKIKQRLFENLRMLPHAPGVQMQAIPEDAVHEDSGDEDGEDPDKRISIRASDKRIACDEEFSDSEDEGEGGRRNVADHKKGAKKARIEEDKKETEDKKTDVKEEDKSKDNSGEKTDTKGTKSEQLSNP

MDA-MB-231 cells [1] = test: Assessment of cell morphology; format: cell-based, human; settings: 24 hours, dose-dependent, most significant at 300 to 500 μM
HDAC11 = target: T2, HDAC11 (Homo sapiens, UniProt Q96DB2); test: Enzymatic HDAC fluorogenic assay, HDAC11; format: biochemical
T2 sequence (Q96DB2 1-347): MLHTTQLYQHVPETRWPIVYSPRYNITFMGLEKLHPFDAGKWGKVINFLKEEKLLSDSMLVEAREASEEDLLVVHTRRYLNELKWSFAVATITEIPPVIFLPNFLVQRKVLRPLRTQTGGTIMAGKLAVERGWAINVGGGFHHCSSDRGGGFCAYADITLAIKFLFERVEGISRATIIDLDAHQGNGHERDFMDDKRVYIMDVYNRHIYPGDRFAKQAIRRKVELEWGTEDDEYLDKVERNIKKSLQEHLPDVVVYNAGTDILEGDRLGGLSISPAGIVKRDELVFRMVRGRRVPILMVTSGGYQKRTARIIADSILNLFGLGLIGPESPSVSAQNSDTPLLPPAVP

HDAC3 = HDAC3 (Homo sapiens, UniProt O15379); test: Enzymatic HDAC fluorogenic assay, HDAC3; format: biochemical
HDAC3, sequence (O15379 whole entry): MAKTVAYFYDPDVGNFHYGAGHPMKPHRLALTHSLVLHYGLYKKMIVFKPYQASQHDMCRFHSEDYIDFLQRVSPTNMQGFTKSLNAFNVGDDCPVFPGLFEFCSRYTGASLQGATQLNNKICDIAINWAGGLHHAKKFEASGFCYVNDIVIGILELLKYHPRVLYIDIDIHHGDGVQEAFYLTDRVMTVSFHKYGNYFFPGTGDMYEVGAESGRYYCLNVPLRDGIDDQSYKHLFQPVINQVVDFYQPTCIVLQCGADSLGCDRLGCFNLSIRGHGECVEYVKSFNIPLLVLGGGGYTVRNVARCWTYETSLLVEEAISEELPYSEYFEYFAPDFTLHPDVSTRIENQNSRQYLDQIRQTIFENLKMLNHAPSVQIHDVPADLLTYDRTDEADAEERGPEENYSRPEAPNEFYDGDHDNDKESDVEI
HDAC3, sequence (Q9Y618 395-489 partner limits assumed): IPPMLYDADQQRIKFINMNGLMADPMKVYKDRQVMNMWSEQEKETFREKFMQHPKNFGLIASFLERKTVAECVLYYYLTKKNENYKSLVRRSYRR

MDA-MB-231 cells [2] = test: Cell proliferation assay; format: cell-based, human; settings: for impaired MDA-MB-231 cell growth: 3 days; for anti-proliferative activity (in words): 1, 2 and 3 days
HDAC4 = HDAC4 (Homo sapiens, UniProt P56524); test: Enzymatic HDAC fluorogenic assay, HDAC4; format: biochemical
HDAC4, sequence (P56524 627-1084 limits assumed): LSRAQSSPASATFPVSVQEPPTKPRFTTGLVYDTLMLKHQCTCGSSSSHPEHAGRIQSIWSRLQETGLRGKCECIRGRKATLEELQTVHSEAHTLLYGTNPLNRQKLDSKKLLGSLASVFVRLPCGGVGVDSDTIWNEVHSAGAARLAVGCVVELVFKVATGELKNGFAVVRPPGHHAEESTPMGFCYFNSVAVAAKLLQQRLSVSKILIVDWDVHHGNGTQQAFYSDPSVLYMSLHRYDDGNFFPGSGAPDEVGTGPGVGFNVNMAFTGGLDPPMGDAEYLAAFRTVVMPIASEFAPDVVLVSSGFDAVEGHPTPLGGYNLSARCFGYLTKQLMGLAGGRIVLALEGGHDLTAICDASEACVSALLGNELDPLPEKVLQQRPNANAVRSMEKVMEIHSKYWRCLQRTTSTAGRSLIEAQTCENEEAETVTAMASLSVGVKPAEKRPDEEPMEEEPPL

HDAC1 = HDAC1 (Homo sapiens, UniProt Q13547); test: Enzymatic HDAC fluorogenic assay, HDAC1; format: biochemical
HDAC1, sequence (Q13547 whole entry): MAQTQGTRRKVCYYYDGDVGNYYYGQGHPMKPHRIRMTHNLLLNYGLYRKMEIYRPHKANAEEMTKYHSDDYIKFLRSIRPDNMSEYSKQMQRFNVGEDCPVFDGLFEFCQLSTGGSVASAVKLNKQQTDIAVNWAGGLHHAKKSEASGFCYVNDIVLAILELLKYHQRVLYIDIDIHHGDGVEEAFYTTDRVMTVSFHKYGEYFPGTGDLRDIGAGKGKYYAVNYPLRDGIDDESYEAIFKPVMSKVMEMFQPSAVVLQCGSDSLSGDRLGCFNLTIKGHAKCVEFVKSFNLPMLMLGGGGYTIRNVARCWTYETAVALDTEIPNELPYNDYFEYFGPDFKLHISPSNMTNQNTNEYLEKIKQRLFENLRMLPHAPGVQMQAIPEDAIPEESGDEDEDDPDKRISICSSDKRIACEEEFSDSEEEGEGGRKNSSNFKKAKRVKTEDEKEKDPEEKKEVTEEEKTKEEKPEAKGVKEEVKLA

MDA-MB-231 cells [3] = test: Western blot of acetylation status and HDAC expression; format: cell-based, human; settings: 24 hours
How it was run: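 MDA-MB-231 cells were treated 24 hours with test compound at 50–500 μM, with DMSO as negative control. Cells were lysed on ice in RIPA buffer (pH 7.6) with protease and phosphatase inhibitors. Protein (30 µg/lane) was run on SDS-PAGE and blotted to PVDF, then blocked in 5% skim milk/TBST. Antibodies against Ac-α-tubulin (Lys40), α-tubulin, Ac-histone H3 (Lys9), H3, HDAC1, HDAC6 and GAPDH were applied overnight, followed by HRP secondary and ECL detection.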

Row | SMILES | IC50 (HDAC6) | inhibition of class IIb HDAC (in words) (HDAC6) | IC50 (HDAC2) | morphological changes in cells (MDA-MB-231 cells [1]) | IC50 (HDAC11) | inhibition of class IV HDAC (in words) (HDAC11) | IC50 (HDAC3) | impaired MDA-MB-231 cell growth (MDA-MB-231 cells [2]; 500 μM) | impaired MDA-MB-231 cell growth (MDA-MB-231 cells [2]; 1000 μM) | anti-proliferative activity (in words) (MDA-MB-231 cells [2]; concentrations from 300 to 1000 μM) | anti-proliferative activity (in words) (MDA-MB-231 cells [2]; up to 100 μM concentration) | IC50 (HDAC4) | inhibition of class IIa HDAC (in words) (HDAC4) | IC50 (HDAC1) | expression level of HDAC6 (MDA-MB-231 cells [3]; 500 μM) | expression level of HDAC6 (MDA-MB-231 cells [3]; 50 to 500 μM) | acetylation of α-tubulin (MDA-MB-231 cells [3]; concentrations ranging from 300 to 500 μM) | acetylation of Histone H3 (MDA-MB-231 cells [3]; up to 300 μM concentration) | inhibition of class IV HDAC11 (in words) (HDAC11; up to 100 μM concentration)
1 | O=C(CCCCCNC(=O)c1ccccc1O)Nc1ccccc1 [Compound 5, 2-Hydroxy-N-(6-oxo-6-(phenylamino)hexyl)benzamide] | > 100 µM | failed to inhibit | 27.3 ± 3.71 µM | more elongated and spindle-shaped | > 100 µM | failed to inhibit | 7.9 ± 2.57 µM | 64% | 81% | mediocre dose- and time-dependent anti-proliferative activity | no anti-proliferative activity | > 100 µM | failed to inhibit | 22.2 ± 2.69 µM | significantly depleted the expression level of HDAC6 | decreased the expression level of HDAC6 in a dose-dependent manner | promoted the acetylation of α-tubulin | dose-dependently increased the acetylation of Histone H3 | –
2 | O=C(CCCCCCC(=O)Nc1ccccc1)NO [SAHA, Vorinostat, reference compound] | – | – | – | – | – | – | – | – | – | – | – | – | – | – | – | – | – | – | no inhibition

— PMC9276175 (Medicine, 2022)
